Experimental data of several laboratories.
PRKCE: Protein kinase C epsilon type (PRKCE, Homo sapiens, UniProt Q02156)
WDR5: WD repeat-containing protein 5 (WDR5, Homo sapiens, UniProt P61964)
OfChi-h: Chitinase (OfChi-h, Ostrinia furnacalis, UniProt Q4AE59)
HDAC7: Histone deacetylase 7 (HDAC7, Homo sapiens, UniProt Q8WUI4)

Structure (SMILES)	target	assay	conditions	endpoint	value
CC(C)Oc1ccc(S(=O)(=O)c2ccc(Oc3cc(OCC(N)=O)c(C(=O)C(Cl)Cl)cc3[N+](=O)[O-])cc2)cc1	[Pyruvate dehydrogenase (acetyl-transferring)] kinase isozyme 3, mitochondrial (PDK3, Homo sapiens, UniProt Q15120)	enzyme activity, inhibitor, ATP luminescence	10 µM	inhibition	27.9%
O=C(O)CNc1cccc(CN(Cc2ccc(-n3cccn3)cc2)S(=O)(=O)c2cccnc2)n1	Beta-2 adrenergic receptor (ADRB2, Homo sapiens, UniProt P07550)	ligand displacement, radioligand	10 µM	inhibition	12%
COc1ccc(S(=O)(=O)N(CC(=O)NO)CC(C)C)cc1	72 kDa type IV collagenase (MMP2, Homo sapiens, UniProt P08253)	enzyme activity, inhibitor	0.5 µM	inhibition	60.9%
COc1cc(-c2cncc3c2CN(C)Cc2cc(N4CCNCC4)ccc2-3)cc(OC)c1OC	G protein-coupled receptor kinase 6 (GRK6, Homo sapiens, UniProt P43250)	enzyme activity, inhibitor	1 µM	remaining activity	112%
CNc1ncc2c(/C=C/C(=O)N3CCC(OC)CC3)nn(Cc3cccc(C(F)(F)F)c3)c2n1	PRKCE	enzyme activity, inhibitor, radiometric	1 µM	remaining activity	99%
C[C@@H]1CN(c2ccc(-c3cc(C(=O)NCCOCCOCCOCCOCCNC(=O)/C=C/c4[nH]cc(C(=O)N[C@@H](CC(N)=O)c5ccc(F)c(Cl)c5)c4-c4ccc(Cl)cc4F)ccc3F)cc2NC(=O)c2c[nH]c(=O)cc2C(F)(F)F)C[C@H](C)N1C	WDR5	thermal stability, DSF	5.5 µM	ΔTm	10.6 °C
CN(C)c1nc(NCc2cccc(F)c2)c(/N=N/c2ccc(Cl)cc2)c(N(C)C)n1	OfChi-h	enzyme activity, inhibitor, fluorescence	1 µM	inhibition	82.7%
O=C(NO)c1cc(F)cc(OS(=O)(=O)Oc2ccccc2)c1	HDAC7	enzyme activity, inhibitor, fluorescence	10 µM	inhibition	47%
CN(C)c1nc(NCc2cccc(C(F)(F)F)c2)c(/N=N/c2ccc(Cl)cc2)c(N(C)C)n1	OfChi-h	enzyme activity, inhibitor, fluorescence	1 µM	inhibition	91.9%
C=CC(=O)N1CCC(COCC(=O)N2CCN(c3nc(-c4cnc(N)nc4C(F)F)nc(N4CCOC[C@@H]4C)n3)CC2)CC1	Epithelial discoidin domain-containing receptor 1 (DDR1, Homo sapiens, UniProt Q08345)	binding, competition with immobilised ligand	1 µM	remaining binding	99%
Cc1cc([C@@H](C)Nc2ccccc2C(=O)O)c2nc(N3CCC(F)(F)CC3)c(C#N)c(=O)n2c1	PRKCE	binding, competition with immobilised ligand	1 µM	remaining binding	100%
C[C@@H]1CN(c2ccc(-c3cc(C(=O)NCCOCCOCCOCCOCCOCCOCCNC(=O)/C=C/c4[nH]cc(C(=O)N[C@@H](CC(N)=O)c5ccc(F)c(Cl)c5)c4-c4ccc(Cl)cc4F)ccc3F)cc2NC(=O)c2ccc(F)cc2C(F)(F)F)C[C@H](C)N1C	WDR5	thermal stability, DSF	5.5 µM	ΔTm	5.9 °C
O=C(NO)c1cncc(OS(=O)(=O)Oc2ccc3ccccc3c2)c1	HDAC7	enzyme activity, inhibitor, fluorescence	10 µM	inhibition	46%
